Measured values: ChEMBL document CHEMBL3397044, “Discovery and in vitro and in vivo profiles of N-ethyl-N-[2-[3-(5-fluoro-2-pyridinyl)-1H-pyrazol-1-yl]ethyl]-2-(2H-1,2,3-triazol-2-yl)-benzamide as a novel class of dual orexin receptor antagonist” (Bioorg Med Chem, 2015)

Key:
[1] = system: Rattus norvegicus; test: Toxicity in Wistar rat assessed as effect on rotarod performance at 10 mg/kg, ip administered 30 mins prior to the test by rotarod test; format: organism-based; design: dose 10 mg/kg, route intraperitoneal; conditions: in vivo, 0.5 h
[2] = target: T1, Orexin/Hypocretin receptor type 1 (Homo sapiens) (UniProt O43613); test: Antagonist activity against human OX1 receptor expressed in CHO cells assessed as reduction in [Ala6,12]orexin-A-induced intracellular Ca2+ mobilization incubated for 30 mins by Fluo-4 AM dye based fluorescence assay; format: functional, cell-based
T1 sequence (whole entry): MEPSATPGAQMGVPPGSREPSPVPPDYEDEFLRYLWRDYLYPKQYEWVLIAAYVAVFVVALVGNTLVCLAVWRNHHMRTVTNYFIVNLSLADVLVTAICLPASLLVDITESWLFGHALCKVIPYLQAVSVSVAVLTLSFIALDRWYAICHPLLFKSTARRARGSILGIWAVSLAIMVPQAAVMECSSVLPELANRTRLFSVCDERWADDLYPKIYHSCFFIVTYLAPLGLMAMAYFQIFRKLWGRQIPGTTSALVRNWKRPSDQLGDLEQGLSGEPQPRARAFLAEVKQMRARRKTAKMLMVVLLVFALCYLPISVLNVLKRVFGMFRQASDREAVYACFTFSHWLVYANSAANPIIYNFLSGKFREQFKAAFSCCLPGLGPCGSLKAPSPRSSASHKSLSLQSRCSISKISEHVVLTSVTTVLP
Procedure, shortened: (§1)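 Cells seeded 2.4 × 10⁴/well, cultured 18 h. Loaded with Fluo-4 AM (0.5 µM final) in HBSS, 20 mM HEPES, 0.1% BSA, 2.5 mM probenecid, 0.2 mg/mL amaranth, pH 7.4, 37 °C 1 h. Washed, then antagonist for 30 min at room temperature. Peak minus basal fluorescence normalized to the [Ala6,12]orexin-A maximum. Kb = IC50/(1+[L]/EC50). At least three independent runs in duplicate.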

[3] = target: T2, Orexin receptor type 2 (Homo sapiens) (UniProt O43614); test: Antagonist activity against human OX2 receptor expressed in CHO cells assessed as reduction in [Ala6,12]orexin-A-induced intracellular Ca2+ mobilization incubated for 30 mins by Fluo-4 AM dye based fluorescence assay; format: functional, cell-based; procedure, shortened: as §1
T2 sequence (whole entry): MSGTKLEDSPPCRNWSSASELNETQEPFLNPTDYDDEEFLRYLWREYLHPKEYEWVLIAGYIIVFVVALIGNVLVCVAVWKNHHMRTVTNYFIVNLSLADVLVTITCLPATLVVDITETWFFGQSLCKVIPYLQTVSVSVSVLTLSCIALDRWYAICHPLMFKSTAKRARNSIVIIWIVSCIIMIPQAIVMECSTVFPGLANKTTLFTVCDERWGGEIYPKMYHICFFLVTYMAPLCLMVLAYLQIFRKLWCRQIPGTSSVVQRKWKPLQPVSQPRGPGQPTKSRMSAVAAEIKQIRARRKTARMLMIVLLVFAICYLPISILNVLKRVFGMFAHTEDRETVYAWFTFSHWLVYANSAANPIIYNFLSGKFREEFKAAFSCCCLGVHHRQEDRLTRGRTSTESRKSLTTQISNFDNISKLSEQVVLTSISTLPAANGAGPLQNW

[4] = Drug metabolism in human liver microsomes at 5 uM after 15 mins; format: ADME; conditions: read-out: Drug metabolism
Procedure, shortened: (§2)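 Liver microsomes at 1 mg protein/mL with 5 µM compound, incubated 15 min. Value reported as percentage of compound metabolized.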

[5] = Half life in Sprague-Dawley rat at 2 mg/kg, iv; format: ADME, organism-based; design: dose 2 mg/kg, route intravenous; conditions: in vivo
Procedure, shortened: (§3)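 Fasted male Sprague–Dawley rats (n = 3) given 2 mg/kg iv. Vd and CL taken from the iv profile. T1/2 calculated as ln2·Vd/CL.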

[6] = Drug metabolism in dog liver microsomes at 5 uM after 15 mins; format: ADME, Canis lupus familiaris; conditions: read-out: Drug metabolism; procedure, shortened: as §2
[7] = Tmax in Sprague-Dawley rat at 30 mg/kg, po; format: ADME, organism-based; design: dose 30 mg/kg, route oral; conditions: in vivo
[8] = Tmax in dog at 3 mg/kg, po; format: ADME, organism-based, Canis lupus familiaris; design: dose 3 mg/kg, route oral; conditions: in vivo
Procedure, shortened: (§4)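 Fasted male rats dosed orally at 10 mg/kg, and male dogs at 3 mg/kg (n = 3). Tmax read from the oral profile. F calculated against the iv arm (rat 2 mg/kg, dog 0.5 mg/kg).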

[9] = Volume of distribution in Sprague-Dawley rat at 2 mg/kg, iv; format: ADME, organism-based; design: dose 2 mg/kg, route intravenous; conditions: in vivo; procedure, shortened: as §3
[10] = Clearance in dog at 0.5 mg/kg, iv; format: ADME, organism-based, Canis lupus familiaris; design: dose 0.5 mg/kg, route intravenous; conditions: in vivo
Procedure, shortened: (§5)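 Male dogs given 0.5 mg/kg iv (n = 3). Vd and CL derived from the iv profile. T1/2 = ln2·Vd/CL.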

[11] = Ratio of drug level in brain to plasma in Sprague-Dawley rat at 30 mg/kg, ip; format: ADME, organism-based; design: dose 30 mg/kg, route intraperitoneal; conditions: read-out: BPR
Procedure, shortened: (§6)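 Male rats dosed ip at 30 mg/kg. Drug concentrations measured in brain, CSF and plasma, and reported as brain/plasma and CSF/plasma ratios.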

[12] = Half life in dog at 0.5 mg/kg, iv; format: ADME, organism-based, Canis lupus familiaris; design: dose 0.5 mg/kg, route intravenous; conditions: in vivo; procedure, shortened: as §5
[13] = Ratio of drug level in CSF to plasma in Sprague-Dawley rat at 30 mg/kg, ip; format: ADME, organism-based; design: dose 30 mg/kg, route intraperitoneal; procedure, shortened: as §6
[14] = Drug metabolism in rat liver microsomes at 5 uM after 15 mins; format: ADME; conditions: read-out: Drug metabolism; procedure, shortened: as §2
[15] = Volume of distribution in dog at 0.5 mg/kg, iv; format: ADME, organism-based, Canis lupus familiaris; design: dose 0.5 mg/kg, route intravenous; conditions: in vivo; procedure, shortened: as §5
[16] = Clearance in Sprague-Dawley rat at 2 mg/kg, iv; format: ADME, organism-based; design: dose 2 mg/kg, route intravenous; conditions: in vivo; procedure, shortened: as §3
[17] = Oral bioavailability in Sprague-Dawley rat at 30 mg/kg; format: ADME, organism-based; conditions: in vivo
[18] = Oral bioavailability in dog at 3 mg/kg; format: ADME, organism-based, Canis lupus familiaris; conditions: in vivo; procedure, shortened: as §4
[19] = Half life in human; format: ADME, organism-based; conditions: in vivo

| SMILES | Kb [2] | Kb [3] | other results |
| --- | --- | --- | --- |
| Cc1ccc(-c2nc3ccc(C)cn3c2CC(=O)N(C)C)cc1 [ZOLPIDEM] | – | – | Activity [1]: Toxic |
| Cc1ccc(-n2nccn2)c(C(=O)N(C)CCn2ccc(-c3ccc(F)cn3)n2)c1 | 2.27 nM | 8.58 nM | – |
| CCN(CCn1ccc(-c2ccc(F)cn2)n1)C(=O)c1cc(F)ccc1-n1nccn1 | 6.67 nM | 11.4 nM | metabolised at 0.25 h, 5 µM [4]: 35.3% |
| CCN(CCn1ccc(-c2ccc(F)cn2)n1)C(=O)c1cc(C)ccc1-n1nccn1 | 0.43 nM | 0.89 nM | metabolised at 0.25 h, 5 µM [4]: 35% |
| CCN(CCn1ccc(-c2cccc(C(F)(F)F)n2)n1)C(=O)c1cc(C)ccc1-n1nccn1 | 3.19 nM | 3.92 nM | – |
| CCN(CCc1cc(-c2ccc(F)cn2)no1)C(=O)c1cc(C)ccc1-n1nccn1 | 45.5 nM | 32.2 nM | – |
| CCN(CCn1ccc(-c2ccc(F)cn2)n1)C(=O)c1cc(C)ccc1-c1ncccn1 | 2.52 nM | 4.01 nM | half-life [5]: 19.1 min; metabolised at 0.25 h, 5 µM [6]: 10.1%; Tmax [7]: 40 min; Tmax [8]: 30 min; Vd [9]: 1.79 L/kg; clearance [10]: 13.1 mL/min/kg; metabolised at 0.25 h, 5 µM [4]: 19.7%; Kp [11]: 0.13; half-life [12]: 67.8 min; Kp [13]: 0.03; metabolised at 0.25 h, 5 µM [14]: 97.3%; Vd [15]: 1.29 L/kg; clearance [16]: 65.2 mL/min/kg; bioavailability [17]: 4.62%; bioavailability [18]: 100% |
| CCN(CCn1ccc(-c2ccc(C(F)(F)F)cn2)n1)C(=O)c1cc(C)ccc1-n1nccn1 | 48.6 nM | 902 nM | – |
| CCN(CCn1ccc(-c2ccc(F)cn2)n1)C(=O)c1cc(Cl)ccc1-n1nccn1 | 1.48 nM | 2.82 nM | metabolised at 0.25 h, 5 µM [4]: 46.9% |
| CCN(CCn1ccc(-c2ccc(F)cn2)n1)C(=O)c1cc(OC)ccc1-n1nccn1 | 119 nM | 638 nM | – |
| CCN(CCn1ccc(-c2ccc(F)cc2)n1)C(=O)c1cc(C)ccc1-n1nccn1 | 0.32 nM | 1.25 nM | – |
| CCN(CCn1ccc(-c2cc(C(F)(F)F)ccn2)n1)C(=O)c1cc(C)ccc1-n1nccn1 | 28 nM | 66.4 nM | – |
| CCN(CCc1noc(-c2ccc(F)cn2)n1)C(=O)c1cc(C)ccc1-n1nccn1 | 8.09 nM | 23 nM | – |
| CCN(CCn1ccc(-c2cccc(C)n2)n1)C(=O)c1cc(C)ccc1-n1nccn1 | 0.41 nM | 1.96 nM | – |
| CCN(CCc1cc(-c2ccc(F)cn2)on1)C(=O)c1cc(C)ccc1-n1nccn1 | 15.2 nM | 19.8 nM | – |
| Cc1ccc(-n2nccn2)c(C(=O)N(CCn2ccc(-c3ccc(F)cn3)n2)C(C)C)c1 | 38.5 nM | 37.9 nM | – |
| Cc1nc(C(=O)N2CCCC[C@H]2CNC(=O)c2cccc3occc23)c(-c2ccc(F)cc2)s1 [SB-649868] | – | – | half-life [19]: 204 min |
| CCN(CCn1cc(-c2ccc(F)cn2)cn1)C(=O)c1cc(C)ccc1-n1nccn1 | 3.81 nM | 7.22 nM | – |
| Cc1ccc(-n2nccn2)c(C(=O)NCCn2ccc(-c3ccc(F)cn3)n2)c1 | 152 nM | 376 nM | – |
| Cc1ccc(-n2nccn2)c(C(=O)N2CCN(c3nc4cc(Cl)ccc4o3)CC[C@H]2C)c1 [SUVOREXANT] | – | – | half-life [19]: 540 min |
